Sequences and labels used below:
B1: tRNA (parent)
chain: GUUCCGUUGGCGUAAUGGUAACGCGUCUCCCUCCUAAGGAGAAGACUGCGGGUUCGAGUCCCGUACGGAACG

Consider 38 variants from the RNAGym collection of RNA variant scans (doi:10.1126/science.aae0568).

Fewer inactive variants are shown than the library holds.

Variants of B1 are the subject of the data set. In words: yeast fitness relative to wild type (ratio to wild type); higher = fitter; tRNA-Arg(CCU), competitive growth, 37 C, YPD. The gist of the method:
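Changes in genotype frequencies gave Darwinian fitness relative to wild type. Frequencies were read by 100-nucleotide paired-end sequencing of gene amplicons before and after pooled Saccharomyces cerevisiae strains, carrying tRNA-Arg(CCU) gene variants at the native locus, were competed in YPD at 37°C for 24 hours in six replicates. A genotype was kept only with ≥ 100 starting reads, and estimates < 0.5 were set to 0.5.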
Turning to GUUCCGUUGCCGUAAUGGUAACGCGUCUCCCUCCUAAGGAGAAGACUGCGGGUUGGAGUCCCGUACGGCACG [G10C C55G A69C], the yeast fitness was no more than 0.5. Regarding GUUCCGUUGCCGUAAUGGUAAGGCGUCUCCCUACUAAGGAGAAGACUGCGGGUUCGAGUCCCGUACGGAACG [G10C C22G C33A], the yeast fitness turned out to be 0.581. Under GUUCCGUUGCCGUAAUGGUAACGCGUCUCCCUCCUAAGGAGGAGACUGCGGGUUCGUGUCCCGUACGGAACG [G10C A42G A57U] stands no more than 0.5; under GUUCCGUUGCCGUAAUGGUAACGCGUCUCCCUCCUAAGGAGUAGAGUGCGGGUUCGAGUCCCGUACGGAACG [G10C A42U C46G], no more than 0.5. For GUUCCGUUGCCGUAAUGGUAACGCGUCUCCCUACUAAGGUGAAGACUGCGGGUACGAGUCCCGUACGGAACG [G10C C33A A40U U54A] the value was no more than 0.5; for GUUCCGUUGCUGUAAUGGUAGCGCGUCUCCCUCCUAAGGGGAAGACUGCGGGUUCGAGUCCCGUACGGAACG [G10C C11U A21G A40G], no more than 0.5; for GUUCCGUUGCCGUAAUGGUUACGCGUCUCCCUCCUAAGGAGAAGACUGCGGGUUCGUGUCCCGUACGGAACG [G10C A20U A57U], no more than 0.5.

Consider GUUCCGUUGCCGUAAUGGUUACGCGUCUCCCUCCUAAGGAGAAGACUGCGGGUUCGAGUCCCGUACGGAACG [G10C A20U], for which the yeast fitness is 0.799. For GUUCCGUUGCCGUAAUGGUAAAGGGUUUCCCUCCUAAGGAGAAGACUGCGGGAUCGAGUCCCGUACGGAACG [G10C C22A C24G C27U U53A] the value was 0.543. Under GUUCCGUUGCCGUAAUGGUAAAGGGUCUCCCUCCUAAGGAGAAGACUGCGGGAUCGAGUCCUGUACGGAACG [G10C C22A C24G U53A C62U] stands no more than 0.5; under GUUCCGUUGCCGUAAUGGUAACGCGUCUCCCUCCUACGGAGAUGACUGCGGGUUCGAGUCCCGUACGGAACG [G10C A37C A43U], no more than 0.5. For the variant GUUCCGUUGCCGUAAUGGUAACGCGUCUCCCUCCUAAGGAGAAGCAUGCGGGUUCGAGUCCCGUAUGGAACG [G10C A45C C46A C66U], the yeast fitness was 0.643. Under GUUCCGUUGCCGUAAUGGUAACGCGUCUCCCUCGUAAGGAGAAGACUGCGGGUUCGAGUCCCAUACGGUCCG [G10C C34G G63A A69U A70C] stands no more than 0.5; under GUUCCGUUGCCGUAAUGGUAACGCGUCUACCUACUAAGGAGAAGACUGCGGGUUCGAGUCCUGUACGGAACG [G10C C29A C33A C62U], 0.6.

GUUCCGUUGCCGUAAUGGUAACGCGUCUCUCUCCUAAGGAGAAGACUGCGGGUUCGAGUCCCGUAAGGAACG [G10C C30U C66A]: the yeast fitness was no more than 0.5. Under GUUCCGUUGCCGUAAUGGUAACGCGUCUCCCUCCUACGGAGAAGACUGCGGGUUCGAGUCCCGUACGGAACG [G10C A37C] stands 0.622; under GUUCCGUUGCCGUAAUGGUAACGCGUCUCCCUCCUAUGGAGAAGACUGCGGGUUCGAGUCCCGUACGGAACG [G10C A37U], no more than 0.5. For GUUCCGUUGCCGUAAUGGUACCGCGUAUCCCUCAUAAGGAGAAGACUGCGGGUUCGAGUCCCGUACGGAACG [G10C A21C C27A C34A] the value was no more than 0.5; for GUUCCGUUGCCGUAAUGGUAACGCGUAUCCCUCCUAAGGAGUAGAGUGCGGGUUCGAGUCCCGUACGGAACG [G10C C27A A42U C46G], no more than 0.5. For GUUCCGUUGCCGUAAUGGUAACGCGUCUCCCUCAUAAGGAGAAGACUGCGGGAGCGAGUCCCGUACGGAACG [G10C C34A U53A U54G] the value was no more than 0.5; for GUUCCGUUGCCGUAAUGGUAACGCGUCUCCCUCCUAAGGAGAUGACUGCGGGUUCGAGUCCCCUAAGGAACG [G10C A43U G63C C66A], no more than 0.5; for GUUCCGUUGCCGUAAUGGUAACGCGUCUCCCUGCUCAGGAGAAGAAUGCGGGUUCGAGUCCCGUUCGGAACG [G10C C33G A36C C46A A65U], 0.53. GUUCCGUUGCCGUAAUGGUAACGCGUCUCCGUCCUAAGGAGAAGACUGCGGGUUCGAGUCCCGUACGGAACG [G10C C31G]: the yeast fitness came out at 0.631.

With GUUCCGUUGCCGUAAUGGUAACGCGUCUCCCUCCUAAGGAGAAGAUUGCGGGUUCGAGUCCUGUACGGAACG [G10C C46U C62U], the yeast fitness was no more than 0.5. Under GUUCCGUUGCUGUAAUGGUAACGCGUCUCCCUCCUAAGGAGAAGACUGCGGGUUCGAGUCCCGUACAGAACG [G10C C11U G67A] stands no more than 0.5; under GUUCCGUUGCCGUAAUGGUAACGCGUCUCCCUCCUAAGGAGAAGGCUGCGGGUUCGAGUCCCGUACGGAACG [G10C A45G], 0.716; under GUUCCGUUGCCGUAAUGGUAACGCGUCUUCCUCUUAAAGAGAACACUGCGGGUUCGAGUCCCGUACGGAACG [G10C C29U C34U G38A G44C], no more than 0.5. Take GUUCCGUUGCCGUAAUGGUAACGCGUCUCCCUCCUAAGGAGAAGACUGGGGGGUCGAGUCCCGUACGGAACG [G10C C49G U53G]: the yeast fitness stood at 0.551. Take GUUCCGUUGCCGUAAUGGUAAUGCGUCUCCCUCCUAAGGAGAAGACUGCGGGUUCGAGUCCCGUACGGAACG [G10C C22U]: the yeast fitness is 0.803. Take GUUCCGUUGCCGUAAUGGUAAAGCGUCUCCCUCCUAAGGAGAAGACUGCGGGUUCGAGUCCCGUACGGAACG [G10C C22A]: the yeast fitness came out at 0.705.

Turning to GUUCCGUUGCCGUAAUGGUAACGUGUCUCCCUCUUUAGGAGAAGAAUGCGGGUUCGAGUCCCGUACGGAACG [G10C C24U C34U A36U C46A], the yeast fitness was 0.505. For GUUCCGUUGCCGUAAUGGUAACGCGUCUCCCUCCUAAGGAGACGACCGCGGGUUUGAGUCCCGUACGGCACG [G10C A43C U47C C55U A69C] the value was no more than 0.5; for GUUCCGUUGCCGUAAUGGUAACGCGUCUCCCUCCUAAGGAGCAGACUGCGGGUUCGAGUCCCGUACGGAACG [G10C A42C], 0.71. For GUUCCGUUGCCGUAAUGGUAACGCGUCUCCAUCCUAAGGAGAAGACUGCGGGUUCAAGUCCCGUGAGCAACG [G10C C31A G56A A65G C66A G68C] the value was no more than 0.5; for GUUCCGUUGCCGUAAUGGUAAAGGGUCUCCCUCCUAAGGAGAAGACUGCGCGUUCGAGUCCUGUACGGAACG [G10C C22A C24G G51C C62U], no more than 0.5. For GUUCCGUUGCCGUAAUGGUAACGCGUCUCCCUGCUAAGGAGAAGACUGCGGGUUCGAGUCCAGUACCGAACG [G10C C33G C62A G67C] the value was no more than 0.5. Consider GUUCCGUUGCUGUAAUGGUAACGUGUCUCCCUGCUUAGGAGAAGACUGCGGGUUCGAGUCCCGUACGGAACG [G10C C11U C24U C33G A36U], for which the yeast fitness is no more than 0.5. For GUUCCGUUGCCGUAAUGGUAACGUGUCUCCCUCGUAAGGAGAAGACUGCGGGUUCGAGUCCCGUCCGGAACG [G10C C24U C34G A65C] the value was no more than 0.5.
